Assay outcomes from PubChem BioAssay.
STAT3 activator = activators of IL-6 induced STAT3 signaling. U3A cells, IL-6 STAT3-luciferase reporter, luminescence; 100% = signal with IL-6 EC80 alone. hit rate 0.91% among 190,000. activation (% of control), % at 5.6 µM. AID 871;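 active = activation above the screen-wide mean of compound activation plus 3 SD, cut at about 130% in these data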;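 note: 0% = background luminescence of wells with medium and substrate only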
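Test system: STAT3-luciferase reporter U3A cells; Detection: reporter luminescence signal; Times: 1 h compound pre-exposure, 6 h IL-6 stimulation, 37 °C; Benchmarks: IL-6-only high control; Also added: IL-6 stimulus at 33 ng/mL final.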
PPC-1+TRAIL kill = kills PPC-1 cancer cells in the presence of TRAIL. cell killing (% activity), % at 4 µM or 5 µM. hit rate 0.41% among 220,000. PPC-1 cells + TRAIL, ATPLite viability luminescence;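 active = cell killing above 50% in the first pass at 4 µM, then a duplicate retest at 5 µM averaging 50% or more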;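 note: plate controls were cells with TRAIL plus DMSO for no effect and medium-only wells lacking cells for full effect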
STAT1 inh = inhibitors of IFN-gamma induced STAT1 signaling. inhibition, % at 5.5 µM. NIH 3T3 STAT1-luciferase reporter, luminescence. AID 920. hit rate 0.35% among 200,000;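 active = inhibition above a set limit, the mean inhibition across all tested compounds plus 3 SD, cut at about 34% in these data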;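 note: 0% = IFN-gamma with DMSO and 100% = IFN-gamma with 300 µM nifuroxazide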
STAT3 blocker = STAT3 signaling inhibition; U3A cells, IL-6 STAT3-luciferase reporter, luminescence; host cell line lacks STAT1; inhibition, % at 5.5 µM; hit rate 0.89% among 190,000;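 active = inhibition above the mean inhibition across all screened compounds plus 3 SD, cut at about 44% in these data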;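 note: 0% = DMSO only wells and 100% = 100 µM nifuroxazide control wells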
C8 TRAIL sens = caspase-8 TRAIL sensitization; NB7+C8 cells + TRAIL, ATPlite viability luminescence; inhibition (viability loss, TRAIL sensitization), % at 10 µM; hit rate 1% among 360,000; AID 624354;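 active = compounds causing at least 50% loss of cell viability in the single-dose screen, relative to plate controls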
HSP90 inh = HSP90 refolding inhibition in rabbit reticulocyte lysate; luciferase refolding luminescence, 3 h; inhibition, % at 5.6 µM; hit rate 0.91% among 290,000;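 active = inhibition above the screen-wide mean plus 3 SD, computed separately per campaign, cut at about 16% in these data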;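 note: 0% = DMSO wells and 100% = 60 µM geldanamycin wells; inhibitors lower the luminescence because luciferase stays unfolded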
PPC-1 tox = PPC-1 cell cytotoxicity; cytotoxicity, % at 5 µM; shares compounds with PPC-1+TRAIL kill; hit rate 50% among 1,200; PPC-1 viability, ATPlite luminescence, overnight;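 active = reconfirmed compounds whose average cytotoxicity reaches 50% or more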;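 note: 0% = DMSO-treated cells and 100% = wells holding medium but no cells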
* hit, by the source's call; / = not tested or not shown. Only some compounds are listed: those with a hit (about 2.3% of all), similar ones and a draw of the others.

SMILES	STAT3 activator	PPC-1+TRAIL kill	STAT1 inh	STAT3 blocker	C8 TRAIL sens	HSP90 inh	PPC-1 tox
CN1C(C(=O)Nc2ccc(OC(F)(F)F)cc2)=CC(c2ccc3c(c2)OCO3)=NS1(=O)=O	/	/	/	/	10.3	0.3	/
Cc1c(Cl)ccc2c(C(=O)O)cc(-c3ccccc3)nc12	/	15.8	/	/	34.8	3.4	23.1
COC(=O)c1ccccc1NC(=O)Cn1c(=O)oc2ccc(Cl)cc21	98.3	6.8	0.8	2.0	-3.1	1.4	3.7
CCOc1cc(S(=O)(=O)NCc2ccccc2)ccc1F	107.0	6.2	-4.5	-4.1	-7.7	-1.4	-5.0
Cc1ccc(/C=C/C(=O)c2ccc(N3CCOCC3)cc2)s1	76.8	79.8*	-37.1	31.6	73.0*	4.9	77.7*
COC(=O)c1[nH]c2cccc(OC)c2c1NC(=O)CCN1CCN(c2ccccc2F)CC1	99.4	14.6	-6.0	8.3	/	-2.8	/
O=C(/C=C/Nc1ccc(F)cc1F)c1ccco1	30.1	89.5*	77.1*	83.7*	91.7*	4.5	88.7*
c1ccc2c3c([nH]c2c1)C1(CCCCC1)NCC3	110.9	-7.3	0.6	-12.2	-7.5	2.5	/
COCCn1nnnc1C(c1cc2ccc(OC)cc2[nH]c1=O)N1CCN(C2CCCCC2)CC1 (centres undefined)	101.0	-20.5	-3.3	-0.9	2.4	-6.2	-0.1
CCCc1cc(=O)[nH]c(SCC(=O)N2CCN(c3ccc(F)cc3)CC2)n1	102.7	6.8	-3.2	0.5	-2.6	-5.0	0.5
COc1ccc(-c2nc(Cn3c(SCc4ccc(C)cc4)nc4ccncc43)c(C)o2)cc1OC	113.8	19.9	-0.7	-6.9	2.6	0.7	14.0
N#Cc1nc(-c2ccco2)oc1N1CCC(C(N)=O)CC1	98.5	-4.0	1.7	4.5	-5.9	0.8	-1.7
CCCn1nnnc1NCc1ccccc1OCc1cccs1	106.2	5.8	-6.5	-7.5	-4.6	-1.4	12.8
O=C(COC(=O)CN1C(=O)c2ccccc2C1=O)Nc1ccc(S(=O)(=O)N2CCCC2)cc1	98.0	13.2	-0.9	2.7	37.8	2.6	16.1
Brc1ccc(-c2nc(N/N=C/c3cccnc3)c3ccccc3n2)cc1	104.8	88.2*	3.1	-2.1	91.3*	0.6	86.9*
O=C(O)CCC(=O)Nc1ccc(F)cc1	101.0	-11.2	-4.7	5.7	10.7	3.2	-11.8
COc1ccc(N=C2SC(CC(=O)Nc3ccccc3)C(=O)N2CC2CCCO2)cc1 (centres undefined)	100.5	5.5	0.6	3.8	-10.1	4.2	/
CCOC(=O)N1CCN(S(=O)(=O)c2ccc(OCC(=O)OC)cc2)CC1	102.9	-2.5	0.8	-0.3	-15.3	5.0	3.2
CCOC(=O)c1nn(-c2ccc(C)cc2)cc1C(=O)c1ccccc1	93.4	39.1	-47.6	6.5	52.6*	3.1	44.9
Cc1cccc(NS(=O)(=O)c2ccc(Br)s2)n1	107.1	14.8	14.6	-8.3	2.6	-2.2	6.1
CCOC(=O)c1cc(NC(=O)c2cccs2)ccc1N1CCOCC1	101.2	13.5	-10.9	-0.8	12.5	3.5	/
CCCCCN1C=CC(=C2C(=O)c3ccccc3C2=O)C=C1	9.0	94.3*	96.6*	107.2*	95.8*	79.6*	94.2*
COc1ccc2nc(-c3cccc(N)c3)[nH]c2c1	81.8	51.9*	-20.3	24.0	52.4*	7.2	52.5*
NC(=O)c1ccccc1NC(=O)/C=C/c1ccc(Cl)cc1	82.0	56.5*	-57.6	27.8	68.0*	-0.5	57.0*
CC(=O)NCCc1c[nH]c2ccc(OCC(O)CNC(C)(C)C)cc12 (centres undefined)	/	0.0	/	/	1.4	1.9	/
SMILES	STAT3 activator	PPC-1+TRAIL kill	STAT1 inh	STAT3 blocker	C8 TRAIL sens	HSP90 inh	PPC-1 tox
O=C1C(Cl)=C(NCCN2CCCCC2)C(=O)c2ccccc21	97.1	47.5	-0.3	8.0	91.9*	2.8	46.3
c1ccc2c(c1)[nH]c1ccncc12	/	/	/	/	2.3	/	/
O=[N+]([O-])c1ccc(N/N=C/c2ccc(O)c(O)c2O)c(S(=O)(=O)N2CCOCC2)c1	98.3	4.0	12.9	6.8	13.6	-1.7	7.5
CC(=NC1CC1)c1c(-c2ccccc2)[nH]n(-c2nc3ccccc3s2)c1=O	104.3	17.2	-15.6	-8.4	-8.8	4.8	/
O=C(/C=C/c1cccs1)Nc1nncs1	/	13.8	/	/	37.7	0.5	/
COc1cc(NC(=O)[C@H](C)NC(=O)N2CCn3c2nc2ccccc23)cc(OC)c1	/	/	/	/	10.8	-4.2	/
